Here are results for 19 molecules from article PMC7707623 (Journal of Medicinal Chemistry, 2020).

Experiment [1] has as its system three independent murine SCLC (mSCLC) cell lines. Kind of experiment: Cytotoxicity against three murine SCLC cell lines. The settings on record: Mus musculus, read-out: average EC50. Format: cell-based. The essentials:
(§1)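 Murine SCLC cells were allowed to attach overnight, then given test compound as a 10-point log-dilution series. Viability was read by CellTiter-Glo luminescence at 72 h, with the reagent diluted 1:1 in PBS/1% Triton-X. Signals were normalized to DMSO-treated cells and IC50 values came from curve fitting (n = 2 technical replicates). Fold values are ratios of these IC50s.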

The test system of experiment [2] is human SCLC cell lines, H889, H2107, and H128. Kind of experiment: Dose response against human SCLC cell lines. It counts as cell-based.
Experiment [3] concerns yeast cells (Sec14). The settings on record: through inhibition of Sec14; cited from earlier work.
Experiment [4] has as its system murine SCLC cell line 319N1. Kind of experiment: Cytotoxicity assay. It counts as cell-based, mouse. The procedure, abridged:
as §1

For experiment [5], the system named is 319N1-M2KO resistant clones A–E. As to the kind of experiment: Cytotoxicity against sulfonamide 27-resistant clones. Format: cell-based, mouse. The settings on record: for IC50 fold change, resistant clones versus parental: all five clones A–E.
The target in experiment [6] is T1, p50 (β-tubulin) in 518T2 murine SCLC cells (Mus musculus, UniProt P99024). Format: binding. The settings on record: 50 nM to 50 μM, 1.5 h, Alexa Fluor 532 azide. The essentials:
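518T2 cells were plated at 1 million per well in DMEM with 5% FBS. Next day the alkyne probe in DMSO was added at 50 nM to 50 μM for 1.5 h at 37 °C, 5% CO2. Cells were PBS-washed and lysed in 1% SDS buffer (50 mM HEPES pH 7.4, 10 mM KCl, 2 mM MgCl2, benzonase). Lysates were copper-clicked to 25 μM Alexa Fluor 532 azide, run on SDS-PAGE and imaged by in-gel fluorescence.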

The subject of experiment [7] is bovine brain tubulin. As to the kind of experiment: Microtubule dynamics assay, brain tubulin. Format: biochemical.
In experiment [8] the target is human recombinant β3 tubulin (Homo sapiens, UniProt Q13509). As to the kind of experiment: Microtubule dynamics assay, recombinant β3 tubulin. Format: biochemical. The essentials:
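Human αβ-tubulin (TUBA1B with TUBB3, C-terminal His-tag removed by TEV) was expressed in Tni insect cells and purified by Ni-affinity and anion exchange. Compound was added at 1, 5 or 10 μM versus DMSO; kymograph growth rates were taken from 71–119 microtubules over two trials.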

In experiment [9] the target is T1, p50 (β-tubulin) in 518T2 murine SCLC cells. As to the kind of experiment: Cell-based competition with alkyne probe 24. It counts as binding. The settings on record: probe 24 at 5 μM, pre-treatment with increasing concentrations.
The test system of experiment [10] is 518T2 cells. Kind of experiment: Cell cycle analysis by flow cytometry. Format: cell-based, mouse. The settings on record: 300 nM, 24 h. For orientation: Flow cytometry measures light scatter and fluorescence of single cells or particles in a stream.
Experiment [11] has as its system 518T2-Tubb5^T238A cells. Kind of experiment: Dose response in Tubb5 T238A edited cells. Format: cell-based, mouse. The settings on record: 518T2-Tubb5^T238A versus 518T2.

Bounds are passed on as bounds.

Consider `O=C(c1ccc(Cl)c([N+](=O)[O-])c1)N1CCN(c2ccccc2)CC1` [Compound 1], for which, in experiment [1], the EC50 (in general, the concentration at which the effect is half-maximal) stood at 3210 ± 600 nM. Further, in [2], the “sensitivity of human SCLC cell lines” value is recorded as “exhibited sensitivity”. Also, the “toxicity to yeast cells” value in experiment [3] was “toxic to yeast cells”. Consider `O=C(c1ccc(Cl)c([N+](=O)[O-])c1)N1CCN(c2ccccc2Cl)CC1` [Compound 2, (4-Chloro-3-nitrophenyl)(4-(2-chlorophenyl)piperazin-1-yl)methanone], for which, in experiment [4] (319N1), the “antiproliferative activity in words” value is recorded as “slightly improved potency”.

Turning to `COc1cccc(N2CCN(C(=O)c3ccc(Cl)c([N+](=O)[O-])c3)CC2)c1` [Compound 3, (4-Chloro-3-nitrophenyl)(4-(3-methoxyphenyl)piperazin-1-yl)methanone], the “fold more potent than benzamide 1” value in [4] (319N1) is on record as ~3 fold.

In the case of `Cc1cccc(N2CCN(C(=O)c3ccc(Cl)c([N+](=O)[O-])c3)CC2)c1` [Compound 4, (4-Chloro-3-nitrophenyl)(4-(m-tolyl)piperazin-1-yl)methanone], in [4] (319N1), the “fold more potent than benzamide 1” value is ~3 fold. On to `Cc1ccc(Cl)cc1N1CCN(C(=O)c2ccc(Cl)c([N+](=O)[O-])c2)CC1` [Compound 10, (4-(5-Chloro-2-methylphenyl)piperazin-1-yl)(4-chloro-3-nitrophenyl)methanone], for which the concentration for a half-maximal effect (EC50) in experiment [4] (Mus musculus, 319N1) is 182 nM. Besides, the “IC50 fold change, resistant clones versus parental” value in [5] is given as > 2.5 fold. Turning to `O=C(c1ccc(Cl)c([N+](=O)[O-])c1)N1CCN(c2ccccc2F)CC1` [Compound 12], the “fold less active than parent benzamide 1” value in experiment [4] (319N1) is 2 fold.

On to `Cc1ccc(Cl)cc1N1CCN(C(=O)c2ccc(F)c([N+](=O)[O-])c2)CC1` [Compound 20, (4-(5-Chloro-2-methylphenyl)piperazin-1-yl)(4-fluoro-3-nitrophenyl)methanone], for which, in [4] (Mus musculus, 319N1), the EC50 was 818 nM. The molecule `Cc1ccc(Cl)cc1N1CCN(C(=O)c2ccc(I)c([N+](=O)[O-])c2)CC1` [Compound 22, (4-(5-Chloro-2-methylphenyl)piperazin-1-yl)(4-iodo-3-nitrophenyl)methanone] showed a 50% effective concentration (EC50) in [4] (Mus musculus, 319N1) of 51 nM. Still for that read-out and setting: to `Cc1ccc(Cl)cc1N1CCN(C(=O)c2ccc(OC(F)(F)F)c([N+](=O)[O-])c2)CC1` [Compound 23, (4-(5-Chloro-2-methylphenyl)piperazin-1-yl)(3-nitro-4-(trifluoromethoxy)phenyl)methan-one] belongs 20 nM. As for `C#CCOc1cccc(N2CCN(C(=O)c3ccc(Cl)c([N+](=O)[O-])c3)CC2)c1` [Compound 24, (4-Chloro-3-nitrophenyl)(4-(3-(prop-2-yn-1-yloxy)phenyl)piperazin-1-yl)methanone], the “covalent modification of 50 kDa protein (p50), in-gel fluorescence” value in experiment [6] was “covalently modified”.

For the molecule `C#CCOc1cccc(N2CCN(C(=O)c3ccc(C)c([N+](=O)[O-])c3)CC2)c1` [Compound 25, (4-Methyl-3-nitrophenyl)(4-(3-(prop-2-yn-1-yloxy)phenyl)piperazin-1-yl)methanone], in experiment [4] (319N1), the “fold less active compared to 24” value was found to be 10 fold. Besides, the “covalent modification of 50 kDa protein (p50), in-gel fluorescence” value in experiment [6] was “not observed”.

Turning to `COc1cc(OC)cc(N2CCN(C(=O)c3ccc(C=O)c([N+](=O)[O-])c3)CC2)c1` [Compound 26, 4-(4-(3,5-Dimethoxyphenyl)piperazine-1-carbonyl)-2-nitrobenzaldehyde], the EC50 in experiment [4] (Mus musculus, 319N1) stood at 127 nM. Moreover, the “effect on growth of microtubules of bovine brain tubulin, in words” value in experiment [7] (0.5 μM (SI Figure 5C)) was “potently reduced the growth”. Also, in experiment [8] (1, 5 and 10 μM), the “effect on dynamics of β3 tubulin microtubules, in words” value is “dose-dependently altered the dynamics”. For the molecule `COC(=O)c1c(C)oc2ccc(NS(=O)(=O)c3ccc(Cl)c([N+](=O)[O-])c3)cc12` [Compound 27], the “competition with probe 24 for p50, in words” value in experiment [9] was “displaced probe 24 from p50 in a dose-responsive manner”. For the same molecule, the “IC50 fold change, resistant clones versus parental” value in experiment [5] was > 2 fold. On to `O=C(c1ccc(Cl)cc1)N1CCN(c2ccccc2)CC1` [Compound 28], for which the “antiproliferative activity in words” value in [4] (319N1) is given as “complete eradication of antiproliferative activity”.

As to `O=C(c1cccc([N+](=O)[O-])c1)N1CCN(c2ccccc2)CC1` [Compound 29], the “antiproliferative activity in words” value in experiment [4] (319N1) is “complete eradication of antiproliferative activity”. As to `COc1cc2c(c(OC)c1OC)-c1ccc(OC)c(=O)cc1[C@@H](NC(C)=O)CC2` [colchicine, reference compound], the cell cycle effect result in [10] is “induced G2/M cell cycle arrest”.

Turning to `COc1cc([C@@H]2c3cc4c(cc3[C@@H](O[C@@H]3O[C@@H]5CO[C@@H](C)O[C@H]5[C@H](O)[C@H]3O)[C@H]3COC(=O)[C@H]23)OCO4)cc(OC)c1O` [etoposide, reference compound], in [5] (clones A–E), the “cross-resistance of 27-resistant clones, in words” value is recorded as “not cross-resistant”. On to `CC[C@]1(O)C[C@H]2CN(CCc3c([nH]c4ccccc34)[C@@](C(=O)OC)(c3cc4c(cc3OC)N(C=O)[C@H]3[C@@](O)(C(=O)OC)[C@H](OC(C)=O)[C@]5(CC)C=CCN6CC[C@]43[C@@H]65)C2)C1` [vincristine, reference compound], for which, in [9], the “competition with probe 24 for p50, in words” value is on record as “no such probe competition was observed”. Consider “(4-Bromo-3-nitrophenyl)(4-(5-chloro-2-methylphenyl)piperazin-1-yl)methanone [Compound 21]”, for which, in experiment [4] (319N1 mSCLC cells, quoted in running text), a half-maximal effect (EC50) was put at 55 nM. The cell cycle effect entry in [10] is “induced G2/M cell cycle arrest”. Also, the “effect on growth of brain tubulin, in words” value in experiment [7] (1 μM) is listed as “dramatically affected the growth”. Moreover, in [7] (10:1 (tubulin/compound) ratio, compared to control), the “reduction of growth of bovine brain microtubules” value is listed as “approximately 80%”. In experiment [8] (up to 10 μM), the “effect on in vitro microtubule growth rate of β3 tubulin, in words” value was “failed to impair”. Further, the “compound resistance compared to parental 518T2 cells” value in experiment [11] is “Compound resistance to analog 21 was confirmed”.
